This passage reports GI50 results from ChEMBL document CHEMBL4118029, “Marine Terpenoid Diacylguanidines: Structure, Synthesis, and Biological Evaluation of Naturally Occurring Actinofide and Synthetic Analogues” (2017).

The subject of one experiment is A549. The experiment is described as follows: Growth inhibition of human A549 cells after 72 hrs by MTT assay. The conditions noted are these: A549, 72 h. The format is functional. In outline: (§1)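 Cells were grown in RPMI with 10% heat-inactivated fetal bovine serum, 4 mM glutamine, 100 μg/mL gentamicin and penicillin–streptomycin (200 units/mL and […]). They were cultured with compound for 72 h, then read by MTT colorimetric assay. GI50 is the concentration cutting growth by 50% relative to untreated control.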

In the next experiment the test system is U373 MG. The experiment is described as follows: Growth inhibition of human U373 cells after 72 hrs by MTT assay. The format is functional, U-373MG ATCC. In outline: as §1
Background: Formazan colour is commonly taken as a measure of viable cells.

The subject of another experiment is B16-F10. The experiment is described as follows: Growth inhibition of mouse B16F10 cells after 72 hrs by MTT assay. The format is functional. To be noted: B16-F10, 72 h. In outline: as §1
In the next experiment the test system is Hs 683. Put plainly: Growth inhibition of human Hs683 cells after 72 hrs by MTT assay. The format is functional. The conditions noted are these: Hs 683, 72 h. In outline:
as §1

For a further experiment, the system named is SK-MEL-28. The experiment is described as follows: Growth inhibition of human SK-MEL-28 cells after 72 hrs by MTT assay. The format is functional. The conditions noted are these: SK-MEL-28, 72 h. In outline:
as §1

The subject of the next experiment is MCF7. The experiment is described as follows: Growth inhibition of human MCF7 cells after 72 hrs by MTT assay. The format is functional. To be noted: MCF7, 72 h. In outline:
as §1

For orientation: GI50 means the concentration at which growth is held to half of that of the control. Low values mean more potent growth inhibition, high ones less potent growth inhibition.

For `CC(C)=CC(=O)NC(=N)N`, the GI50 is greater than 100 µM with A549; greater than 100 µM in the experiment on U373 MG; 92.8 µM in the experiment with B16-F10; greater than 100 µM in the experiment on Hs 683; greater than 100 µM with SK-MEL-28; greater than 100 µM in the experiment on MCF7.

For the compound `CC(C)=CCC/C(C)=C/C(=O)NC(=N)NC(=O)/C=C(\C)CCC=C(C)C`, the GI50 with A549 was 46.9 µM; with U373 MG it was 38.9 µM; with B16-F10, 23.8 µM; in the experiment on Hs 683, 32.7 µM; in the experiment on SK-MEL-28, 61.9 µM; in the experiment on MCF7, 42.4 µM.

For `CC(C)=CC(=O)NC(=N)NC(=O)C=C(C)C`, the GI50 was 75.6 µM in the experiment with A549; 45.6 µM in the experiment with U373 MG; 21.3 µM in the experiment on B16-F10; 60.3 µM with Hs 683; greater than 100 µM in the experiment with SK-MEL-28; 59.7 µM in the experiment with MCF7.

For `CC(C)=CCC/C(C)=C/CC/C(C)=C/C(=O)NC(=N)NC(=O)C=C(C)C`, the GI50 with A549 was found to be 23.4 µM; with U373 MG, 15.7 µM; in the experiment on B16-F10, 7.5 µM; with Hs 683 it was 8.3 µM; with SK-MEL-28, 24.2 µM; in the experiment with MCF7, 23.4 µM.

`C=C1CCCC(C)(C)[C@@H]1CC/C(C)=C/C(=O)NC(=N)NC(=O)C=C(C)C`: the GI50 is 29.4 µM in the experiment on A549; 28.8 µM with U373 MG; 9.6 µM with B16-F10; 18.1 µM in the experiment on Hs 683; 60.5 µM with SK-MEL-28; 28.1 µM in the experiment on MCF7.

With `CC(C)=CCC/C(C)=C/C(=O)NC(=N)N`, the GI50 turned out to be 76.5 µM in the experiment on A549; 46 µM in the experiment on U373 MG; 17.1 µM in the experiment with B16-F10; 39.4 µM in the experiment on Hs 683; 56.3 µM in the experiment on SK-MEL-28; 52.2 µM with MCF7.

As for `CC(C)=CCC/C(C)=C/CC/C(C)=C/C(=O)NC(=N)N`, the GI50 was 13.7 µM with A549; 21 µM in the experiment on U373 MG; 9.2 µM with B16-F10; 10 µM with Hs 683; 20.1 µM in the experiment on SK-MEL-28; 22 µM in the experiment with MCF7.

For `CC(C)=CCC/C(C)=C/CC/C(C)=C/C(=O)NC(=N)NC(=O)/C=C(\C)CC/C=C(\C)CCC=C(C)C`, the GI50 came to 18.5 µM in the experiment with A549; 9.2 µM in the experiment with U373 MG; 5.7 µM in the experiment on B16-F10; 6.8 µM in the experiment with Hs 683; 42.7 µM with SK-MEL-28; 30.3 µM in the experiment on MCF7.

As to `CC(C)=CCC/C(C)=C/C(=O)NC(=N)NC(=O)C=C(C)C`, the GI50 is 37.4 µM in the experiment with A549; 36.2 µM with U373 MG; 25 µM with B16-F10; 31.5 µM with Hs 683; 53.4 µM in the experiment on SK-MEL-28; 41.5 µM with MCF7.

For `CC(C)=CCC/C(C)=C/CC/C(C)=C/C(=O)NC(=N)NC(=O)/C=C(\C)CCC=C(C)C`, the GI50 in the experiment with A549 was found to be 38.9 µM; with U373 MG, 35 µM; in the experiment with B16-F10, 18.9 µM; with Hs 683, 37.4 µM; with SK-MEL-28 it was 57.3 µM; with MCF7, 51.2 µM.

With `COc1cc([C@@H]2c3cc4c(cc3[C@@H](O[C@@H]3O[C@@H]5CO[C@@H](C)O[C@H]5[C@H](O)[C@H]3O)[C@H]3COC(=O)[C@H]23)OCO4)cc(OC)c1O` [ETOPOSIDE], the GI50 in the experiment with A549 came out at 1.7 µM; in the experiment on U373 MG, 24.9 µM; with Hs 683 it was 1.5 µM; in the experiment with SK-MEL-28 it was 3.2 µM; in the experiment with MCF7, 4 µM.
